This note sets out measurements from ChEMBL document CHEMBL3826928, “Incorporation of Phosphonate into Benzonaphthyridine Toll-like Receptor 7 Agonists for Adsorption to Aluminum Hydroxide” (J Med Chem, 2016).

Type in all cases: ADME, organism-based
Holding throughout (settings): in vivo

The subject of data set [1] is Serum. Nature of the data set: Drug level in Balb/c mouse serum at 100 ug, im measured at 24 hrs post dose. In a few lines:
(§1)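 Female BALB/c mice (6−8 weeks, 3 per group) given 100 μg intramuscularly, with or without alum, 50 μL in each hind leg. Serum from retro-orbital bleeds at time points; protein precipitation, reverse-phase LC and ESI+ MRM mass spectrometry. Injected muscle drug level measured at 24 h.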

Data set [2] deals with Muscle tissue. In words: Drug level in Balb/c mouse muscle at 100 ug, im measured at 24 hrs post dose. In a few lines:
as §1

Data set [3] concerns Serum. Nature of the data set: Drug level in Balb/c mouse serum at 100 ug, im measured up to 24 hrs post dose using alum bound compound formulation. In a few lines: as §1
The test system of data set [4] is Muscle tissue. Nature of the data set: Drug level in Balb/c mouse muscle at 100 ug, im measured at 24 hrs post dose using alum bound compound formulation. Summed up:
as §1

In the case of `Cc1ccc2c(c1)nc(N)c1ncc(CCc3ccc(OCCOCCOCCC(F)(F)P(=O)(O)O)cc3C)cc12`, the Drug uptake entry is recorded as “Active” in the data set on Serum [1], “Not Active” in the data set on Muscle tissue [2], “Not Active” in the data set with Serum [3] and “Active” with Muscle tissue [4].
